A selection: hits, their analogues and other compounds. The true share with any hit is near 4.6%.
UCH37 DUB inh: inhibitors of human deubiquitinating enzyme UCH37; Q9Y5K5; purified proteasome/UCH37, Ub-AMC cleavage fluorescence; inhibition, % (test concentration not listed); 330,000 tested, 0.33% active; AID 588478;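 active = mean inhibition over replicate wells above about 20%, limit read from the data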;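 note: 0% = compound-free wells with enzyme and 100% = wells lacking proteasome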
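Material: Human UCH37 enzyme supplied as purified proteasome complex | Schedule: 30 min preincubation with enzyme, 25 min cleavage at room temperature | Detection: AMC fluorescence 355/460 nm | Measure: % inhibition of Ub-AMC cleavage fluorescence | Controls: Wells without proteasome as full block, compound-free enzyme plus substrate as uninhibited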
M18AAP inhibitor: PfM18AAP enzyme inhibition | recombinant PfM18AAP, H-Glu-NHMec fluorogenic cleavage | inhibition, % at 7.35 µM | 290,000 tested, 1.2% active | AID 1822;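 active = inhibition above the campaign mean inhibition over all tested compounds plus 3 SD, cut at about 28% in these data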;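 note: 0% = plate median of test compound wells and 100% = 2 mM ZnCl2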
FAS-TE inh: FAS thioesterase (human) inhibition; recombinant FAS-TE, OMFH fluorogenic substrate, fluorescence endpoint; inhibition, % at 15 µM; 360,000 tested, 0.67% active; P49327;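 active = compounds whose normalised, plate-corrected inhibition of enzyme fluorescence in the single-dose primary screen is 50% or more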;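 note: 0% = DMSO with enzyme and 100% = substrate without enzyme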
Rtt109 Vps75: inhibitors of Candida albicans Rtt109/Vps75 histone acetyltransferase | purified Rtt109/Vps75, ThioGlo CoA-SH fluorescence, 4 h | AID 540336 | inhibition, % at 34.9 µM | 330,000 tested, 0.16% active | Q5AAJ8;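 active = inhibition of at least 50% in every replicate; inconclusive = best replicate reaches 50% inhibition but some replicates fall short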
HDAC3 inh: human HDAC3 inhibition | recombinant HDAC3, fluorogenic peptide/trypsin coupled, fluorescence | 320,000 tested, 0.15% active | O15379 | AID 2718 | inhibition, % at 8.3 µM; in the data active = inhibition above about 26%, passing the limit was not always enough; inconclusive = no clear call, values can overlap the other calls
ALR inh: inhibitors of human sulfhydryl oxidase ALR; 290,000 tested, 3.8% active; AID 485317; purified ALR, DTT oxidation, H2O2 HRP-luminol luminescence; P55789; inhibition, % (test concentration not listed);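 active = mean replicate inhibition above about 79%, with every replicate also reaching it, limit read from the data; inconclusive = only one of the two criteria met; inactive = mean below limit and not every replicate reaching it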
An asterisk follows results filed as active; ? = inconclusive; nt = no result shown.

SMILES	UCH37 DUB inh	M18AAP inhibitor	FAS-TE inh	Rtt109 Vps75	HDAC3 inh	ALR inh
Oc1ccccc1C=NNC(=S)NC1CC2CCC1C2 (centres undefined)	-1.1	nt	nt	nt	nt	nt
O=C(CSc1ncnc2ccccc12)c1cccs1	7.2	-9.4	1.4	-31.8	?	98.8*
O=C(Nc1cccc(NC(=O)c2ccc(Cl)cc2)n1)c1ccc(Cl)cc1	-1.7	-4.9	-5.6	1.4	nt	-1.6
O=C(O)[C@H](Cc1ccccc1)NC(=O)N1CCN(c2ccc(F)cc2)CC1	0.9	4.2	-4.2	7.4	0.1	98.0*
OCC1(CC2CCCCO2)CCN(C/C=C/c2ccccc2)CC1 (centres undefined)	-1.4	11.8	-9.5	-1.0	1.8	-10.4
O=C(c1ccccc1N1CCOCC1)N1CCCC(Nc2ccc(F)cc2)C1 (centres undefined)	0.3	10.9	-6.5	-2.3	4.1	98.5*
CCN(CC)C(=O)CSC1=N/C(=C/c2ccco2)C(=O)N1c1ccc(OC)c(Cl)c1	-0.6	1.6	8.2	-5.9	2.6	97.5*
N#CCC(=O)NN=Cc1ccc(Sc2nc3ccccc3s2)o1	4.8	nt	nt	nt	nt	nt
COc1cc(C=NNc2ccc(Cl)c(C(=O)O)c2)ccc1OC(=O)c1cccs1	8.6	nt	nt	nt	nt	nt
S=c1[nH]nc(C2CCCCC2)n1N=Cc1ccc(Cl)cc1	3.6	nt	nt	nt	nt	nt
Cc1cccc(C)c1NS(=O)(=O)c1cc2c3c(c1)CC(=O)N3CCC2	3.2	-5.0	-41.4	-2.9	7.5	13.2
Cc1ccc2ccc(C(Nc3ccccn3)c3ccccc3)c(O)c2n1 (centres undefined)	4.3	18.4	-3.0	0.8	nt	nt
C[C@@H](CN1CCC[C@H]1CN1C(N)=NC[C@@H]1Cc1ccccc1)N1C[C@@H](Cc2ccccc2)N(CCc2ccc(Cl)c(Cl)c2)C1=N	1.0	nt	-121.3	59.2*	-0.1	-5.8
COc1cccc(N2CCN(C(=O)c3ccc(CS(=O)c4ccccc4C)o3)CC2)c1 (centres undefined)	nt	-1.9	-0.7	2.2	-6.3	91.1*
O=S(=O)(c1ccc2ccccc2c1)N1CCOCC1	3.2	-17.1	-0.1	-5.2	2.6	nt
Cc1ccc(CCC(=O)Nc2ccc(N(C)C)cc2)o1	nt	3.3	-3.4	-11.4	-4.8	99.0*
O=[N+]([O-])c1ccc(C2CC(c3ccccc3)=Nc3ccccc3S2)cc1 (centres undefined)	nt	31.8*	13.0	-10.7	-7.7	23.8
C/C(C=NNC(=O)c1cc(C)oc1C)=C\c1ccccc1	3.9	nt	nt	nt	nt	nt
CC(=O)N(C1=C(N2CCOCC2)C(=O)c2ccccc2C1=O)c1ccc(C(=O)O)cc1	24.1*	5.8	0.7	-2.2	6.7	-15.7
C[C@@]12C(=O)N(c3cccc(Cl)c3)C(=O)N1[C@@H]1c3ccccc3OC[C@@H]1[C@H]2c1ccccc1	-1.4	nt	20.4	-11.8	9.7	-3.7
Cc1ccc(S(=O)(=O)NN=Cc2ccccc2O)cc1	8.1	nt	nt	nt	nt	nt
COc1cc2c(cc1OC)C(c1ccc3c(c1)OCO3)C1=C(CC(C)(C)CC1=O)N2 (centres undefined)	-122.3	-9.8	4.7	5.5	-2.7	98.5*
COc1ccc(-c2nc(CS(=O)(=O)CC(=O)NCCc3ccc(C)cc3)c(C)o2)cc1	2.1	-1.4	-10.0	-6.1	?	-20.7
Cc1ccc(N/N=C2/CCCNC2=O)cc1	nt	-5.9	-13.8	-0.2	2.2	90.0*
N=C(N)c1ccc(O)cc1	4.2	-1.2	-7.5	20.1	0.3	-23.8
SMILES	UCH37 DUB inh	M18AAP inhibitor	FAS-TE inh	Rtt109 Vps75	HDAC3 inh	ALR inh
O=C(NN=Cc1cc2c(cc1[N+](=O)[O-])OCO2)c1ccccn1	3.9	nt	nt	nt	nt	nt
O=C(O)Cc1sc(-c2ccccc2)nc1-c1ccccc1	3.9	5.8	-8.1	9.1	3.1	3.3
O=C(c1cccc(-c2cccc3nccn23)c1)N1CCOCC1	nt	nt	-6.8	nt	nt	nt
O=C(c1cccc(NS(=O)(=O)c2ccccc2)c1)N1CCCC1	0.1	-4.2	-4.3	4.3	2.3	1.1
COc1cccc(-n2c(SC3CCOC3=O)nc3ccccc3c2=O)c1 (centres undefined)	0.8	-0.2	-4.1	1.4	-0.9	94.6*
N#Cc1ccccc1CSc1nc2ccc(NC(=O)c3ccccc3C(=O)O)cc2s1	6.1	0.5	-0.6	-1.1	7.6	99.1*
Cc1cc(C)n(N=Cc2ccc(C(C)C)cc2)c(=O)c1C#N	5.3	nt	nt	nt	nt	nt
COc1c(OC)c(O)c2c(=O)cc(-c3c(O)cccc3O)oc2c1OC	4.7	17.3	1.6	9.2	2.4	96.6*

Compound activity from PubChem.
